Assay results: article PMC3288193 (Clinical Immunology (Orlando, Fla.), 2011)

Columns and labels:
[1] = test system: purified Class II molecules (DRB1*0101, DRB1*0301, DRB1*0401, DRB1*0701, DRB1*1501); test: Competition-based class II HLA binding assay; design: species or system human; settings: test peptide 100 μM; average of 5 DRB1 alleles; Fig. 2
Procedure, shortened: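 Non-biotinylated test peptides (HPLC-purified ≥80%) at 100 μM competed against biotinylated standard peptide (0.1 μM) for purified class II molecules (50 nM), 24 h at 37°C. Complexes were captured on ELISA plates with pan anti-class II L243, then incubated with europium-streptavidin for 1 h at RT, developed 15–20 min, and read by TRF. Triplicates. Percent inhibition per allele was averaged across five alleles.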

[2] = test system: LN cells of hemophilic FVIII KO E16 mice (H-2b); test: T cell proliferation of LN cells from peptide-immunized E16 mice; assay type: in vivo, mouse; settings: LN cells stimulated with 2191 in presence of competitor ORG peptides over a range of concentrations, Appendix Fig. 1
[3] = test system: LN cells of HLA-DR4 (DRB1*0401) transgenic mice; test: T cell proliferation of LN cells from peptide-immunized DR4 mice; assay type: in vivo, mouse; settings: DR4 mice immunized with mixture of 2231-M1, -M2, -M3, 3 μg each in CFA; Fig. 5C
Procedure, shortened: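 Mixed peptides (3 μg each in CFA) were injected subcutaneously via hind footpad and tail base. After two weeks, pooled draining inguinal/popliteal LN cells (0.5×10^6/well) were stimulated 48 h with ORG or MOD peptides (0, 1, 3, 10 μg/ml) in RPMI 1640 with 2% FBS and 0.5% hemophilic mouse serum. Cells were pulsed with 1 μCi [3H]-thymidine for 16–20 h and beta-counted. Results are background-subtracted ΔCPM, mean ± SEM of triplicates.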

effect of modification on average HLA binding versus ORG peptide [1]	HLA binding, average across HLA alleles (rank among ORG peptides) [1]	Substance	effect of competitor ORG peptides on 2191-O-specific proliferation [2]	de novo immunogenicity of MOD peptides (T cell proliferation) [3]
only moderately reduced binding	–	2191-M1: modified (MOD) version of 2191-O with one substitution, F2196G (TASSYGTNMFATWSPSKARL)	–	–
–	bound strongest	2191-O: original (ORG) human FVIII C2 domain epitope cluster peptide, amino acid positions 2191–2210 (TASSYFTNMFATWSPSKARL)	not affected by the presence of competitor ORG peptides	–
lower HLA binding	–	2231-M1: modified (MOD) version of 2231-O with F2234G mutation (QVDGQKTMKVTGVTTQGVKSL)	–	significantly lower
